Results reported in ChEMBL document CHEMBL4765454, “Betulinic acid derived amides are highly cytotoxic, apoptotic and selective” (Eur J Med Chem, 2020).
pEC50: −log10 of the molar value. Calls of active or inactive are those of the source. The calls are words filed in the database; no cut-off is given here.

Assays:
A-375 [1] = experiment: Cytotoxicity against human A-375 cells assessed as reduction in cell viability incubated for 72 hrs by SRB assay; type: functional, cell-based; details: Homo sapiens, A-375, 72 h; read-out: EC50
HT-29 = experiment: Cytotoxicity against human HT-29 cells assessed as reduction in cell viability incubated for 72 hrs by SRB assay; type: functional, cell-based; details: Homo sapiens, HT-29, 72 h; read-out: EC50
MCF7 = experiment: Cytotoxicity against human MCF7 cells assessed as reduction in cell viability incubated for 72 hrs by SRB assay; type: functional, cell-based; details: Homo sapiens, MCF7, 72 h; read-out: EC50
A2780 = experiment: Cytotoxicity against human A2780 cells assessed as reduction in cell viability incubated for 72 hrs by SRB assay; type: functional, cell-based; details: Homo sapiens, A2780, 72 h; read-out: EC50
FaDu = experiment: Cytotoxicity against human FaDu cells assessed as reduction in cell viability incubated for 72 hrs by SRB assay; type: functional, cell-based; details: Homo sapiens, FaDu, 72 h; read-out: EC50
NIH3T3 = experiment: Cytotoxicity against mouse NIH3T3 cells assessed as reduction in cell viability incubated for 72 hrs by SRB assay; type: cell-based; details: Mus musculus, NIH3T3, 72 h; read-out: EC50
[2] = Selectivity ratio of EC50 for mouse NIH3T3 cells to EC50 for human HT-29 cells; type: toxicity; details: NIH3T3 cells versus HT-29 cells, read-out: Ratio EC50
[3] = Selectivity ratio of EC50 for mouse NIH3T3 cells to EC50 for human MCF7 cells; type: toxicity; details: NIH3T3 cells versus MCF7 cells, read-out: Ratio EC50
[4] = Selectivity ratio of EC50 for mouse NIH3T3 cells to EC50 for human A2780 cells; type: toxicity; details: NIH3T3 cells versus A2780 cells, read-out: Ratio EC50
[5] = Selectivity ratio of EC50 for mouse NIH3T3 cells to EC50 for human FaDu cells
A-375 [6] = experiment: Induction of apoptosis in human A375 cells assessed as necrotic cells at 3 uM measured after 24 hrs by Annexin V-FITC/propidium iodide staining based flow cytometry (reference value: 0.331%); type: functional
A-375 [7] = experiment: Induction of apoptosis in human A375 cells assessed as late apoptotic cells at 3 uM measured after 24 hrs by Annexin V-FITC/propidium iodide staining based flow cytometry (reference value: 7.352%); type: functional
A-375 [8] = experiment: Induction of apoptosis in human A375 cells assessed as viable cells at 3 uM measured after 24 hrs by Annexin V-FITC/propidium iodide staining based flow cytometry (reference value: 90.123%); type: functional; details: read-out: Activity
A-375 [9] = experiment: Induction of apoptosis in human A375 cells assessed as early apoptotic cells at 3 uM measured after 24 hrs by Annexin V-FITC/propidium iodide staining based flow cytometry (reference value: 2.194%); type: functional
A-375 [10] = experiment: Induction of apoptosis in human A375 cells assessed as necrotic cells at 3 uM measured after 48 hrs by Annexin V-FITC/propidium iodide staining based flow cytometry (reference value: 0.547%); type: functional
A-375 [11] = experiment: Induction of apoptosis in human A375 cells assessed as late apoptotic cells at 3 uM measured after 48 hrs by Annexin V-FITC/propidium iodide staining based flow cytometry (reference value: 5.108%); type: functional
A-375 [12] = experiment: Induction of apoptosis in human A375 cells assessed as viable cells at 3 uM measured after 48 hrs by Annexin V-FITC/propidium iodide staining based flow cytometry (reference value: 92.723%); type: functional; details: read-out: Activity
A-375 [13] = experiment: Induction of apoptosis in human A375 cells assessed as early apoptotic cells at 3 uM measured after 48 hrs by Annexin V-FITC/propidium iodide staining based flow cytometry (reference value: 1.622%); type: functional
A-375 [14] = experiment: Induction of apoptosis in human A375 cells at 3 uM measured after 24 hrs by microscopic analysis; type: functional, cell-based
Summary of the method: (§1)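 A375 cells treated at 3.0, 4.8 or 6.2 µM and inspected by light microscopy after 24 h or 48 h. Cell number and morphology were scored for apoptotic features: shrinkage, strangulation and blebbing.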

A-375 [15] = experiment: Induction of apoptosis in human A375 cells assessed as cell shrinkage at 3 uM measured after 48 hrs by microscopic analysis; type: functional, cell-based; summary of the method: as §1
A-375 [16] = experiment: Induction of apoptosis in human A375 cells assessed as strangulation at 3 uM measured after 48 hrs by microscopic analysis; type: functional, cell-based; summary of the method: as §1
A-375 [17] = experiment: Induction of apoptosis in human A375 cells assessed as blebbing at 3 uM measured after 48 hrs by microscopic analysis; type: functional, cell-based; summary of the method: as §1
A-375 [18] = experiment: Cell cycle arrest in human A375 cells assessed as accumulation at subG1 phase measured after 24 hrs by propidium iodide staining based flow cytometry (reference value: 0.46%); type: functional
A-375 [19] = experiment: Cell cycle arrest in human A375 cells assessed as accumulation at G1 phase measured after 24 hrs by propidium iodide staining based flow cytometry (reference value: 44.59%); type: functional
A-375 [20] = experiment: Cell cycle arrest in human A375 cells assessed as accumulation at S phase measured after 24 hrs by propidium iodide staining based flow cytometry (reference value: 47.46%); type: functional
A-375 [21] = experiment: Cell cycle arrest in human A375 cells assessed as accumulation at G2/M phase measured after 24 hrs by propidium iodide staining based flow cytometry (reference value: 7.48%); type: functional
A-375 [22] = experiment: Cell cycle arrest in human A375 cells assessed as accumulation at subG1 phase measured after 48 hrs by propidium iodide staining based flow cytometry (reference value: 0.57%); type: functional
A-375 [23] = experiment: Cell cycle arrest in human A375 cells assessed as accumulation at G1 phase measured after 48 hrs by propidium iodide staining based flow cytometry (reference value: 57.3%); type: functional
A-375 [24] = experiment: Cell cycle arrest in human A375 cells assessed as accumulation at S phase measured after 48 hrs by propidium iodide staining based flow cytometry (reference value: 31.3%); type: functional
A-375 [25] = experiment: Cell cycle arrest in human A375 cells assessed as accumulation at G2/M phase measured after 48 hrs by propidium iodide staining based flow cytometry (reference value: 10.83%); type: functional

With `C=C(C)[C@@H]1CC[C@]2(C(=O)Nc3cncc4ccccc34)CC[C@]3(C)[C@H](CC[C@@H]4[C@@]5(C)CC[C@H](OC(C)=O)C(C)(C)[C@@H]5CC[C@]43C)[C@@H]12` the pEC50 (A-375 [1]) was 5.83, the pEC50 (HT-29) was < 4.52 and the pEC50 (MCF7) was 5.33. For the same molecule, the pEC50 (A2780) was 5.67, the pEC50 (FaDu) was 5.65 and the pEC50 (NIH3T3) was < 3.87. For the same molecule, the selectivity ratio [2] was 4.5, the selectivity ratio [3] was 29 and the selectivity ratio [4] was 62.5. The “Ratio EC50” value [5] was 59.7, the Activity (A-375 [6]) was 0.351% and the Activity (A-375 [7]) was 9.649%. For the same molecule, the viability at 3 µM (A-375 [8]) was 83.5%, the Activity (A-375 [9]) was 8.551% and the Activity (A-375 [10]) was 1.115%. For the same molecule, the Activity (A-375 [11]) was 21.382%, the viability at 3 µM (A-375 [12]) was 33.2% and the Activity (A-375 [13]) was 44.309%. The Activity (A-375 [14]) was “Active”, the Activity (A-375 [15]) was “Active” and the Activity (A-375 [16]) was “Active”. For the same molecule, the Activity (A-375 [17]) was “Active”, the Activity (A-375 [18]) was 2.38% and the Activity (A-375 [19]) was 61.06%. It also gave an Activity (A-375 [20]) of 36.56%, an Activity (A-375 [21]) of 0% and an Activity (A-375 [22]) of 23.32%. The Activity (A-375 [23]) was 41.85%, the Activity (A-375 [24]) was 34.84% and the Activity (A-375 [25]) was 0%.
